The test system of data set [1] is Bel-7402. The data set can be described thus: Induction of apoptosis in human Bel7402 cells assessed as increase in cleaved PARP level at 5 uM after 72 hrs by Western blot analysis. The class given is functional, cell-based. Put shortly: (§1)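 Subconfluent Bel7402 cells (1.5 × 10^5/mL) exposed to vehicle or compound for 72 h, then lysed. Lysates (0.05 mg/lane) run on 12% SDS-PAGE, transferred to nitrocellulose, blocked in 5% nonfat milk. Probed for Bax, Bcl-2, cleaved caspase-3 and cleaved PARP, with HRP secondary and chemiluminescence. Levels normalized to β-actin; three separate assays, mean ± SD.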
(A western blot detects proteins with antibodies after separation by electrophoresis.)

Data set [2] has as its system L02. The data set can be described thus: Cytotoxicity against human LO2 cells after 72 hrs by MTT assay. To be noted: L02, 72 h. The class given is functional, cell-based. In a few lines:
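Cells grown in DMEM with 10% heat-inactivated FBS, penicillin/streptomycin, 37 °C, 5% CO2. Seeded at 10^4 cells/mL overnight, then exposed to a range of compound concentrations for 72 h; 0.1% DMSO negative control. MTT (5 mg/mL stock) added, absorbance read at 570 nm; percent inhibition from three independent experiments, mean ± SD.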
For orientation: Tetrazolium assays rely on reduction of a dye to a coloured formazan, in cell work by metabolically active cells.

Data set [3] concerns Huh-7. Briefly: Antiproliferative activity against human HuH7 cells after 72 hrs by MTT assay. The class given is functional, cell-based. To be noted: Huh-7, 72 h.
Data set [4] has as its system Bel-7402. The data set can be described thus: Effect on AKT expression in human Bel7402 cells at 1 to 2.5 uM after 24 to 72 hrs by Western blot analysis. The class given is ADME, cell-based. The note with it: bel-7402, 2.5 µM. In a few lines: (§2)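 Bel7402 cells (1.5 × 10^5/mL) exposed to compound at 1.0 and 2.5 μM for 24 or 72 h. Lysates (0.05 mg/lane) separated on 12% SDS-PAGE and blotted to nitrocellulose. Probed for total Akt, phospho-Akt (Ser473), total mTOR and phospho-mTOR, HRP secondary, chemiluminescent detection. Quantified from three separate assays, mean ± SD.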

Data set [5] concerns the target T1, Histone deacetylase (Homo sapiens) (UniProt Q13547+O15379+Q9UBN7+Q92769+Q9UQL6+Q8WUI4+Q9BY41+Q96DB2+P56524+Q9UKV0+Q969S8). Briefly: Inhibition of HDAC in human Bel7402 cells assessed as increase in acetylated alpha-tubulin expression incubated for 72 hrs by Western blot analysis. The class given is cell-based. Put shortly:
(§3)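 Bel7402 cells exposed to vehicle or compound (1.0 and 3.0 μM) for 72 h, with SAHA 5.0 μM as reference. Lysates (0.05 mg/lane) run on 12% SDS-PAGE and transferred to nitrocellulose. Probed with anti-acetyl-H3 and anti-acetyl-α-tubulin, HRP secondary, chemiluminescence. Quantified from three separate assays, mean ± SD.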

In data set [6] the test system is SMMC-7721. The data set can be described thus: Antiproliferative activity against human SMMC7721 cells after 72 hrs by MTT assay. The class given is functional, cell-based. To be noted: SMMC-7721, 72 h.
Data set [7] is described as follows: Inhibition of PI3K/AKT/mTOR signaling in human Bel7402 cells assessed as reduction in AKT phosphorylation after 24 to 72 hrs by Western blot analysis. The class given is cell-based. In a few lines:
as §2

Data set [8] deals with T1, Histone deacetylase (Homo sapiens). The data set can be described thus: Inhibition of HDAC in human Bel7402 cells assessed as increase in acetylated histone h3 expression incubated for 72 hrs by Western blot analysis. The class given is cell-based. Put shortly: as §3
The test system of data set [9] is Bel-7402. Briefly: Induction of apoptosis in human Bel7402 cells assessed as annexin-V positive cells at 1 uM after 72 hrs by Annexin-V/PI staining based flow cytometry relative to control. The class given is functional. In a few lines:
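Bel7402 cells (10 000) cultured overnight, then exposed to compound at 1.0 or 5.0 μM, or vehicle, for 72 h. Harvested, stained with annexin-V APC and 7-AAD for 15 min. Apoptotic percentage measured by flow cytometry (APC ex 633/em 660 nm; 7-AAD ex 488/em 647 nm). Three separate assays, mean ± SD.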
For orientation: In flow cytometry, cells or beads pass a laser one at a time.

The subject of data set [10] is Bel-7402. The data set can be described thus: Induction of apoptosis in human Bel7402 cells assessed as increase in cleaved caspase-3 level at 5 uM after 72 hrs by Western blot analysis. The class given is functional, cell-based. In a few lines:
as §1

For data set [11], the system named is Bel-7402. The data set can be described thus: Induction of autophagy in human Bel7402 cells assessed as downregulation of p62 level at 1 to 5 uM after 24 to 72 hrs by Western blot analysis. The class given is functional, cell-based. In a few lines: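 Bel7402 cells (1.5 × 10^5/mL) exposed to compound at indicated doses, or vehicle, for 24 or 72 h. Lysates (0.05 mg/lane) separated on 12% SDS-PAGE, blotted to nitrocellulose, blocked in 5% milk. Probed with anti-LC3, anti-p62 and anti-beclin-1, HRP secondary, chemiluminescent detection. Levels quantified relative to β-actin; three separate assays, mean ± SD.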

Data set [12] deals with Bel-7402. Briefly: Induction of autophagy in human Bel7402 cells assessed as accumulation of autophagic vacuoles at 1 uM after 24 hrs by acridine orange staining based fluorescence microscopic method. The class given is functional, cell-based. Put shortly: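 Bel7402 cells (10 000) cultured overnight, then exposed to compound at 1.0 or 5.0 μM, or vehicle. Stained with 1 mg/mL acridine orange for 15−20 min, then dye removed. Red versus green fluorescence viewed by fluorescence microscopy at 400×. Representative images from three independent experiments.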

Data set [13] relates to Bel-7402. The data set can be described thus: Antiproliferative activity against human Bel7402 cells after 72 hrs by MTT assay. The class given is functional, cell-based. The note with it: Bel-7402, 72 h.

The source made the active and inactive calls. No cut-off for these calls is given here.

A word on the IC50: it is the concentration needed to halve the response being measured. Lower therefore signals greater potency in that assay.

Regarding `COc1ccc(-c2nc(NCCCOc3ccc(/C=C/C(=O)NO)cc3OC)cc3c2[nH]c2ccccc23)cc1`, the result in data set [1], in data set [10], in data set [11] and in [12] was Active. Besides, the 50% inhibitory concentration (IC50) in data set [2] was more than 25 µM; in data set [3], 1.1 µM; in [6], 2.9 µM; in data set [13] it was 1 µM. Also, the figures for the Activity result in [4] and in data set [9] were “Non-Toxic” and 49.6%, respectively. The inhibition entry in data set [5], in [7] and in [8] was “Dose-dependent effect” throughout.

The values above are taken from ChEMBL document CHEMBL4376807, “Hydroxamic Acid Derivatives of β-Carboline/Hydroxycinnamic Acid Hybrids Inducing Apoptosis and Autophagy through the PI3K/Akt/mTOR Pathways” (J Nat Prod, 2019).
